Assay results: PMC9307089 (Journal of medicinal chemistry, 2021)
Like-named read-outs stand apart in the source and are kept apart here. Numbered stars: 1 amine (or outer) side, 2 acyl side, 3 side chain; on linkers, the order of the positions; unused ones are H or OH. Square brackets hold non-standard residues; d marks the D form. Peptide text beside a SMILES is read from it. X1 = N=C(N)NCCC[C@H](N[*:1])C(=O)c1nc2ccc(C(=O)[*:2])cc2s1

Tests used:
[1] = Mouse plasma protein binding; type: in vitro ADME
[2] = Mouse pharmacokinetics, IP dosing; conditions: for duration of compound exposure (detectable compound) in plasma: monitored for 24 h
[3] = molecular target: hepsin (Homo sapiens, UniProt P05981); experiment: Proteolytic processing of recombinant pro-HGF by hepsin; type: biochemical; conditions: pro-HGF 10 ng, hepsin 10 nM, one hour
Summary of the method: (§1)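 Recombinant pro-HGF (10 ng) was incubated 1 h with matriptase (1 nM), hepsin (10 nM) or HGFA (5 nM), with or without test compound. Products were immunoblotted with a polyclonal antibody detecting pro-HGF and the alpha and beta chains of active HGF. Active HGF was run as positive control.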

[4] = molecular target: T1, matriptase (Homo sapiens, UniProt Q9Y5Y6); experiment: Proteolytic processing of recombinant pro-HGF by matriptase; type: biochemical; conditions: pro-HGF 10 ng, matriptase 1 nM, one hour
T1 sequence (Q9Y5Y6 1-855): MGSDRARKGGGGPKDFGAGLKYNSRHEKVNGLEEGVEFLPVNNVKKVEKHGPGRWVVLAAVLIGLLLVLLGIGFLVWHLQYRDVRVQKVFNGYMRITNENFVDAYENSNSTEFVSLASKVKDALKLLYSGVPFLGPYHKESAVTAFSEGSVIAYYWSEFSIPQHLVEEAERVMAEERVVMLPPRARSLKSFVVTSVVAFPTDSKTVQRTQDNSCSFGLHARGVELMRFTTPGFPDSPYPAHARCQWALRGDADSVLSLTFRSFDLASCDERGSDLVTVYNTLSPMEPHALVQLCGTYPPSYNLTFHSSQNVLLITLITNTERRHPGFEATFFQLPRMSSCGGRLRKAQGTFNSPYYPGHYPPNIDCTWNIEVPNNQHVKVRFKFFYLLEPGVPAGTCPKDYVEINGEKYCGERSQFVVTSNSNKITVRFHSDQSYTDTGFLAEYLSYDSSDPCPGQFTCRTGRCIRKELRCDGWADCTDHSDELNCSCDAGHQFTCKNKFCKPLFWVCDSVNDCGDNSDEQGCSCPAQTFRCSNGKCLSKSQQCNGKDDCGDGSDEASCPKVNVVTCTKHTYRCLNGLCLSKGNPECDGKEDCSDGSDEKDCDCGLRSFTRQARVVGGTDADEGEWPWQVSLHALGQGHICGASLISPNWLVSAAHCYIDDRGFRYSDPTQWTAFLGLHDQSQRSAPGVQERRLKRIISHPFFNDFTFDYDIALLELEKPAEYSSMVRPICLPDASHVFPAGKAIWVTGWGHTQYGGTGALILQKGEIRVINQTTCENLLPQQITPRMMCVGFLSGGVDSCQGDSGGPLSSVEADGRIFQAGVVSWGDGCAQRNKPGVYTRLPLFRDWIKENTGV
Summary of the method: as §1

[5] = test system: EBC-1 lung cancer cells; experiment: Cell viability, pro-HGF-mediated resistance to MET inhibitor JNJ-38877605; type: cell-based; conditions: JNJ-38877605 25 nM, pro-HGF 100 ng/ml, inhibitor 1 μM, 48 h
Summary of the method: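 EBC-1 cells pre-incubated 24 h with pro-HGF (100 ng/ml), with or without test compound (1μM), then treated with MET kinase inhibitor JNJ-38877605 (25nM). Viability read by CellTiterGlo after 48 hrs. Means±S.E.M., n=3. One-way ANOVA with Dunnett's multiple comparison test against JNJ plus pro-HGF treated cells.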

[6] = Tolerability in mice, daily IP for 7 days; type: in vivo
[7] = molecular target: T2, HGFA (Homo sapiens, UniProt Q04756); experiment: Proteolytic processing of recombinant pro-HGF by HGFA; type: biochemical; conditions: pro-HGF 10 ng, HGFA 5 nM, one hour
T2 sequence (Q04756 373-655): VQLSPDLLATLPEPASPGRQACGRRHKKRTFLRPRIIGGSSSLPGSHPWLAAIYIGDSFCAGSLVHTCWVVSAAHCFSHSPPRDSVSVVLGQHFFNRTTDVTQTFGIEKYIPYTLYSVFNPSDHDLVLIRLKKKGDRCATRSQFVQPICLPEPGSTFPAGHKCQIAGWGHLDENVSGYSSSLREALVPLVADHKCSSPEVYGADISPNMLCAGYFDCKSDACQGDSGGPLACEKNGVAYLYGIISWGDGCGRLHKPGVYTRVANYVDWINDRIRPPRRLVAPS
Summary of the method: as §1

[8] = test system: HCC827 cells; experiment: Pro-HGF-mediated wound healing; type: cell-based; conditions: HCC827, inhibitor 10 μM, 24 h
Summary of the method: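 HCC827 monolayers were grown to confluence, serum-starved overnight and scratched. Cells were then pre-incubated 30 min with test compound (10 μM) and stimulated with HGF or pro-HGF for 24 h. Plates were stained with crystal violet and wound closure imaged; data average n=3.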

[9] = In vitro stability in mouse plasma; type: in vitro ADME
[10] = molecular target: T3, recombinant serine protease domain of HGFA (Homo sapiens, UniProt Q04756); experiment: Fluorescent kinetic enzyme inhibition assay, HGFA; type: biochemical
T3 sequence (Q04756 408-646 limits assumed): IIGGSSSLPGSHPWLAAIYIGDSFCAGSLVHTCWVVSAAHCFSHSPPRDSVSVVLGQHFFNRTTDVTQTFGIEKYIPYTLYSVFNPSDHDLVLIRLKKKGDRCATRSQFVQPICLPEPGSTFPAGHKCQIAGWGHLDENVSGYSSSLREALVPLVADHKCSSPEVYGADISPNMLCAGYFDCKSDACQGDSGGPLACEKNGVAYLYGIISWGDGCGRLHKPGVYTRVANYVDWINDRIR

[11] = molecular target: thrombin (Homo sapiens, UniProt P00734); experiment: Chromogenic kinetic enzyme assay, thrombin; type: biochemical
[12] = In vitro stability in human plasma; type: in vitro ADME
[13] = test system: H596 lung cancer cells; experiment: Pro-HGF-mediated growth of H596 cells in vitro; type: cell-based; conditions: pro-HGF 50 ng/ml; JNJ 500 nM, nafamostat […], ZFH7116 10 μM
[14] = test system: HCC827 lung cancer cells; experiment: Cell viability, pro-HGF-mediated resistance to gefitinib; type: cell-based; conditions: gefitinib 20 nM, pro-HGF 100 ng/ml, inhibitor 0.1-1 μM, 72 h
Summary of the method: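 HCC827 cells (EGFR exon-19 E746–A750 deletion) were exposed to gefitinib (20 nM), with or without pro-HGF (100 ng/ml), and test compound (0.1–1 μM) as indicated. Viability was read by crystal violet staining after 72 h. Data are means ± S.E.M. of n=3–5, analysed by one-way ANOVA with Dunnett's test against cells given gefitinib plus pro-HGF.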

[15] = test system: EBC-1 lung cancer cells; conditions: previous finding; cited from earlier work
[16] = read-out: Thrombin IC50, chromogenic substrate S2238

hepsin, sequence (P05981 whole entry): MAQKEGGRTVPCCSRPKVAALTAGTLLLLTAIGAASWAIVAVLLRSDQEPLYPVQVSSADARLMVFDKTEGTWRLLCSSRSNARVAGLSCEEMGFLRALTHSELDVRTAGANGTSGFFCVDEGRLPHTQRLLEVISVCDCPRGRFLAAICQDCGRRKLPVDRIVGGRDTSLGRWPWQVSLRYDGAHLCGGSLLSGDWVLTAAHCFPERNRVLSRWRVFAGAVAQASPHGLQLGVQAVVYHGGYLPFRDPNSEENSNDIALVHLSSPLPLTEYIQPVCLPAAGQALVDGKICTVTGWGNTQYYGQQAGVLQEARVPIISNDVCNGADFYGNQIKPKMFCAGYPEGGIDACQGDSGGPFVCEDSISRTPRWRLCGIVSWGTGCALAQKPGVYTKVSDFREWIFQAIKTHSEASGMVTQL

CC(=O)N[C@H]1CCCCNC(=O)C[C@@H](C(=O)N[C@@H](CCCNC(=N)N)C(=O)c2nc3ccccc3s2)NC(=O)[C@H](CC(C)C)NC1=O [Compound 15, Ac-cyclo(KLD)-R-ketobenzothiazole]
Mouse PPB (% free) [1]: 85.3 % free

CC(=O)N[C@H]1CCCCNC(=O)CC[C@@H](C(=O)N[C@@H](CCCNC(=N)N)C(=O)c2nc3ccccc3s2)NC(=O)[C@H](CC(C)C)NC1=O [Compound 16, Ac-cyclo(KLE)-R-ketobenzothiazole]
Mouse PPB (% free) [1]: 18.4 % free
duration of compound exposure (detectable compound) in plasma ([2]; IP 20 mg/kg): ≤ 8 h

CC(=O)N[C@H]1CCCCNC(=O)CC[C@@H](C(=O)N[C@@H](CCCNC(=N)N)C(=O)c2nc3ccccc3s2)NC(=O)[C@H](CCCNC(=N)N)NC1=O [Compound 17, Ac-cyclo(KRE)-R- ketobenzothiazole]
Mouse PPB (% free) [1]: 25.9 % free

CC(=O)N[C@H]1CC(=O)NCCCC[C@@H](C(=O)N[C@@H](CCCNC(=N)N)C(=O)c2nc3ccccc3s2)NC(=O)[C@H](CC(C)C)NC1=O [Compound 18, Ac-cyclo(DLK)-R- ketobenzothiazole]
inhibition of pro-HGF activation by hepsin [3]: potently inhibited
inhibition of pro-HGF activation by matriptase [4]: potently inhibited
pro-survival activity of pro-HGF in JNJ-38877605-treated EBC-1 cells [5]: blocked the pro-survival activity of pro-HGF
Mouse PPB (% free) [1]: 28.6 % free
AUC in mice (in words) ([2]; IP 20 mg/kg): high
duration of compound exposure above IC50s ([2]; IP 20 mg/kg): 24 h
duration of compound exposure (detectable compound) in plasma ([2]; IP 20 mg/kg): > 24 h
tolerated dose [6]: up to 20 mg/kg
inhibition of pro-HGF activation by HGFA [7]: did not inhibit
pro-HGF-mediated wound closure [8]: significantly inhibited

CC(=O)N[C@H]1CCC(=O)NCCCC[C@@H](C(=O)N[C@@H](CCCNC(=N)N)C(=O)c2nc3ccccc3s2)NC(=O)[C@H](CC(C)C)NC1=O [Compound 19, Ac-cyclo(ELK)-R- ketobenzothiazole]
half-life [9]: 2.62 h
IC50 [10]: > 20 µM
Mouse PPB (% free) [1]: 6.0 % free
IC50 [11]: > 20 µM
duration of compound exposure (detectable compound) in plasma ([2]; IP 20 mg/kg): ≤ 8 h
half-life ([2]; mouse, plasma, ip, 20 mg/kg): < 0.5 h
half-life [12]: > 4.82 h

CC(=O)N[C@H]1CC(=O)NCCCC[C@@H](C(=O)N[C@@H](CCCNC(=N)N)C(=O)c2nc3ccccc3s2)NC(=O)CNC1=O [Compound 22, Ac-cyclo(DGK)-R- ketobenzothiazole]
IC50 [11, 16]: > 20 µM

CC(=O)N[C@H]1CC(=O)NCCCC[C@@H](C(=O)N[C@@H](CCCNC(=N)N)C(=O)c2nc3ccccc3s2)NC(=O)[C@H](C)NC1=O [Compound 23, Ac-cyclo(DAK)-R- ketobenzothiazole]
IC50 [11, 16]: > 20 µM

CC(=O)N[C@H]1CC(=O)NCCCC[C@@H](C(=O)N[C@@H](CCCNC(=N)N)C(=O)c2nc3ccccc3s2)NC(=O)[C@H](C(C)C)NC1=O [Compound 24, Ac-cyclo(DVK)-R- ketobenzothiazole]
IC50 [11, 16]: > 20 µM

CC(=O)N[C@H]1CC(=O)NCCCC[C@@H](C(=O)N[C@@H](CCCNC(=N)N)C(=O)c2nc3ccccc3s2)NC(=O)[C@H](CC(N)=O)NC1=O [Compound 25, Ac-cyclo(DNK)-R- ketobenzothiazole]
IC50 [11, 16]: > 20 µM

CC(=O)N[C@H]1CC(=O)NCCCC[C@@H](C(=O)N[C@@H](CCCNC(=N)N)C(=O)c2nc3ccccc3s2)NC(=O)[C@H](CCC(N)=O)NC1=O [Compound 26, Ac-cyclo(DQK)-R- ketobenzothiazole]
IC50 [11, 16]: > 20 µM

CC(=O)N[C@H]1CC(=O)NCCCC[C@@H](C(=O)N[C@@H](CCCNC(=N)N)C(=O)c2nc3ccccc3s2)NC(=O)[C@H]([C@@H](C)O)NC1=O [Compound 27, Ac-cyclo(DTK)-R- ketobenzothiazole]
IC50 [11, 16]: > 20 µM

CC(=O)N[C@H]1CC(=O)NCCCC[C@@H](C(=O)N[C@@H](CCCNC(=N)N)C(=O)c2nc3ccccc3s2)NC(=O)[C@H](Cc2ccccc2)NC1=O [Compound 29, Ac-cyclo(DFK)-R- ketobenzothiazole]
AUC in mice (in words) ([2]; IP 20 mg/kg): comparable to 18

CC(=O)N[C@H]1CC(=O)NCCCC[C@@H](C(=O)N[C@@H](CCCNC(=N)N)C(=O)c2nc3ccccc3s2)NC(=O)[C@H](Cc2ccc(O)cc2)NC1=O [Compound 30, Ac-cyclo(DYK)-R- ketobenzothiazole]
IC50 [11, 16]: > 20 µM

CC(=O)N[C@@H](CO)C(=O)N[C@@H](CCCCN)C(=O)N[C@@H](CC(C)C)C(=O)N[C@@H](CCCNC(=N)N)C(=O)c1nc2ccc(C(=O)N[C@H](C(N)=O)C(C)C)cc2s1 [Compound 31] (Ac-SKL[X1]V-NH2)
pro-HGF-mediated growth of H596 cells [13]: blocked the growth-promoting activity of pro-HGF
inhibition of pro-HGF activation by hepsin [3]: potently inhibited
inhibition of pro-HGF activation by matriptase [4]: potently inhibited
pro-survival activity of pro-HGF in JNJ-38877605-treated EBC-1 cells [5]: blocked the pro-survival activity of pro-HGF
Mouse PPB (% free) [1]: 16.7 % free
pro-survival effect of pro-HGF in gefitinib-treated HCC827 cells [14]: blocked the pro-survival effects of pro-HGF
inhibition of pro-HGF activation by HGFA [7]: potently inhibited
pro-HGF-mediated wound closure [8]: significantly inhibited

Cn1cc(-c2ccc3nnc(C(F)(F)c4ccc5ncccc5c4)n3n2)cn1 [JNJ-38877605]
pro-HGF-mediated growth of H596 cells [13]: inhibited the pro-HGF-mediated growth of H596 cells

N=C(N)Nc1ccc(C(=O)Oc2ccc3cc(C(=N)N)ccc3c2)cc1 [Nafamostat]
pro-HGF-mediated growth of H596 cells [13]: inhibited the pro-HGF-mediated growth of H596 cells

CC1CN(CC2CCN(Cc3ccccc3)CC2)C(=O)N(c2cccc(C(=N)N)c2)C1.O=C(O)C(F)(F)F (stereo not shown) [SRI31215]
HGF-mediated survival of MET-amplified cancer cells upon MET inhibition [15]: inhibited
